pIC50, pKi: −log10 of the molar value.
Assays:
L1210 [1] = test: Antitumor activity against L1210 cell line as cell membrane transport activity; type: functional, Mus musculus
Dihydrofolate reductase = molecular target: T1, Dihydrofolate reductase (Mus musculus, UniProt P00375); test: In vitro inhibitory activity against Dihydrofolate reductase in L1210 cell in mice; type: cell-based
T1 sequence (P00375 whole entry): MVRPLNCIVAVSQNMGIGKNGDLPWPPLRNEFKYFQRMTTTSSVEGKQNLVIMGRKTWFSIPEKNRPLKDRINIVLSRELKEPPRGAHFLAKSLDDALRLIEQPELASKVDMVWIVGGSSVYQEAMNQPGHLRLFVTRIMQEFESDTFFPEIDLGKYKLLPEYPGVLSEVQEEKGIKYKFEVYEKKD

L1210 [2] = test: Inhibition of L1210 cell growth in mice.; type: functional, cell-based; conditions: Mus musculus
L1210 [3] = test: Antitumor activity L1210 cell line as cell membrane transport activity; type: functional, cell-based; conditions: Mus musculus
L1210 [4] = test: In vivo antitumor activity as increase in life span in mice with L1210 10E6 tumor cell implanted intraperitoneally; optimal dose is 768 mg/kg.; type: functional; conditions: Mus musculus, L1210, ip, route intraperitoneal
Mus musculus [5] = test: Antitumor activity in mice with L1210 Leukemia and […] (MST) in days was reported for 3 mice x 2 experiments at a dose of 432 mg/Kg.; type: functional
Summary of the method: (§1)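 L1210 leukemia-bearing mice dosed on a q2d × 5 schedule. Untreated controls were 5 mice × 12 experiments. Read-outs were MST (days ± SD), % ILS versus control, and body weight at termination (g ± SD).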

Mus musculus [6] = test: Antitumor activity in mice with L1210 Leukemia and percentage increase in life span was reported for 3 mice x 2 experiments at a dose of 432 mg/Kg; type: functional; summary of the method: as §1
Mus musculus [7] = test: Antitumor activity in mice with L1210 Leukemia and weight at termination of the therapy was reported for 3 mice x 2 experiments at a dose of 432 mg/Kg.; type: functional
CCRF S-180 = test: In vitro antitumor activity against S180 cell line.; type: functional, Mus musculus
L1210 [8] = test: (§2) In vitro antitumor activity against L1210 cell line.; type: functional, Mus musculus
Epithelial cell line = test: (§3) In vitro antitumor activity against epithelial cell line.; type: functional, Mus musculus
L1210 [9] = test: as §2; type: functional, cell-based; conditions: Mus musculus
Ehrlich [10] = test: In vitro antitumor activity against Erlich cell line.; type: functional, Mus musculus
P388 = test: In vivo antitumor activity as increase in life span in mice with P388 10E6 tumor cell implanted intraperitoneally; type: functional, Mus musculus
Mus musculus [11] = test: Antitumor activity in mice with L1210 Leukemia and percentage increase in life span was reported for 3 mice x 2 experiments at a dose of 144 mg/kg; type: functional; summary of the method: as §1
Mus musculus [12] = test: Antitumor activity in mice with L1210 Leukemia and […] (MST) in days was reported for 3 mice x 2 experiments at a dose of 144 mg/kg.; type: functional; summary of the method: as §1
Mus musculus [13] = test: Antitumor activity in mice with L1210 Leukemia and weight at termination of the therapy was reported for 3 mice x 2 experiments at a dose of 144 mg/kg.; type: functional
Mus musculus [14] = test: Antitumor activity in mice with L1210 Leukemia and percentage increase in life span was reported for 5 mice x 12 experiments at a dose of 15 mg/Kg
Mus musculus [15] = organism: Mus musculus; test: Antitumor activity against L1210 cell […]; type: functional
Ehrlich [16] = test: In vitro antitumor activity against Erlich cell line,; type: functional, Mus musculus
Mus musculus [17] = test: Antitumor activity in mice with L1210 Leukemia and weight at termination of the therapy was reported for 5 mice x 12 experiments at a dose of 15 mg/kg.; type: functional
Epithelial cell = test: as §3; type: functional, Mus musculus
L1210 [18] = test: In vivo antitumor activity as increase in life span in mice with L1210 10E6 tumor cell implanted intraperitoneally; optimal dose is 12 mg/kg.; type: functional; conditions: Mus musculus, L1210, ip, route intraperitoneal
[19] = In vitro antitumor activity against S180 cells.; type: functional, Mus musculus, CCRF S-180

CN(Cc1cnc2nc(N)nc(N)c2n1)c1ccc(C(=O)NC(CCCNC(=O)c2ccc(Cl)cc2)C(=O)O)cc1 (stereo not given)
Influx Ki (L1210 [1]): 4320 nM | pKi (Dihydrofolate reductase): 11.27 | pIC50 (L1210 [2]): 8.77 | Efflux Ki (L1210 [3]): 0.437 min⁻¹ | ILS at 768 mg/kg (L1210 [4]): 104%

CN(Cc1cnc2nc(N)nc(N)c2n1)c1ccc(C(=O)NC(CN)C(=O)O)cc1 (stereo not given)
pIC50 (L1210 [2]): 5.99

CN(Cc1cnc2nc(N)nc(N)c2n1)c1ccc(C(=O)NC(CNC(N)=O)C(=O)O)cc1 (stereo not given)
MST (Mus musculus [5]): 16.3 days | pKi (Dihydrofolate reductase): 7.46 | ILS at 432 mg/kg (Mus musculus [6]): 129% | pIC50 (L1210 [2]): 8.03 | Weight (Mus musculus [7]): 16 g | Influx Ki (CCRF S-180): 11600 nM | Influx Ki (L1210 [8]): 11600 nM | Influx Ki (Epithelial cell line): >500000 nM | Efflux Ki (L1210 [9]): 0.25 min⁻¹ | Influx Ki (Ehrlich [10]): 12500 nM

CN(Cc1cnc2nc(N)nc(N)c2n1)c1ccc(C(=O)NC(CCCNC(=O)OC(C)(C)C)C(=O)O)cc1 (stereo not given)
pIC50 (L1210 [2]): 7.01

CN(Cc1cnc2nc(N)nc(N)c2n1)c1ccc(C(=O)NC(CCNC(=O)OC(C)(C)C)C(=O)O)cc1 (stereo not given)
pIC50 (L1210 [2]): 6.48

CCOC(=O)C(CNC(=O)N(CCCl)N=O)NC(=O)c1ccc(N(C)Cc2cnc3nc(N)nc(N)c3n2)cc1 (stereo not given)
Influx Ki (L1210 [1]): 46900 nM | pKi (Dihydrofolate reductase): 8.49 | pIC50 (L1210 [2]): 5.54 | Efflux Ki (L1210 [3]): 0.202 min⁻¹ | ILS (P388): 113%

CN(Cc1cnc2nc(N)nc(N)c2n1)c1ccc(C(=O)NC(CNC(=O)OC(C)(C)C)C(=O)O)cc1 (stereo not given)
pIC50 (L1210 [2]): 6.36

CN(Cc1cnc2nc(N)nc(N)c2n1)c1ccc(C(=O)NC(CCN)C(=O)O)cc1 (stereo not given)
pIC50 (L1210 [2]): 5.87

CNC(=O)NCC(NC(=O)c1ccc(N(C)Cc2cnc3nc(N)nc(N)c3n2)cc1)C(=O)O (stereo not given)
pKi (Dihydrofolate reductase): 7.85 | pIC50 (L1210 [2]): 7.46 | ILS at 144 mg/kg (Mus musculus [11]): 12% | Influx Ki (CCRF S-180): 19700 nM | Influx Ki (L1210 [8]): 16700 nM | MST (Mus musculus [12]): 7 days | Influx Ki (Epithelial cell line): >500000 nM | Efflux Ki (L1210 [9]): 0.27 min⁻¹ | Weight (Mus musculus [13]): 20 g | Influx Ki (Ehrlich [10]): 13400 nM

CCOC(=O)C(CNC(=O)N(C)N=O)NC(=O)c1ccc(N(C)Cc2cnc3nc(N)nc(N)c3n2)cc1 (stereo not given)
Influx Ki (L1210 [1]): 42400 nM | pKi (Dihydrofolate reductase): 8.20 | pIC50 (L1210 [2]): 5.44 | Efflux Ki (L1210 [3]): 0.298 min⁻¹ | ILS (P388): 58%

CN(Cc1cnc2nc(N)nc(N)c2n1)c1ccc(C(=O)N[C@@H](CCC(=O)O)C(=O)O)cc1 [METHOTREXATE]
Influx Ki (L1210 [1]): 4570 nM | pIC50 (L1210 [2]): 8.48 | Efflux Ki (L1210 [3]): 0.203 min⁻¹ | ILS at 15 mg/kg (Mus musculus [14]): 152% | pIC50 (Mus musculus [15]): 8.48 | Influx Ki (Ehrlich [16]): 10100 nM | Influx Ki (CCRF S-180): 11400 nM | Effllux (L1210 [8]): 0.23 min⁻¹ | Influx Ki (L1210 [8]): 3700 nM | Weight (Mus musculus [17]): 19.8 g | Influx Ki (Epithelial cell): 339000 nM | ILS at 12 mg/kg (L1210 [18]): 173%

CN(Cc1cnc2nc(N)nc(N)c2n1)c1ccc(C(=O)NC(CCCN)C(=O)O)cc1 (stereo not given)
pIC50 (L1210 [2]): 6.29

CN(Cc1cnc2nc(N)nc(N)c2n1)c1ccc(C(=O)NC(CCNC(N)=O)C(=O)O)cc1 (stereo not given)
MST (Mus musculus [5]): 9.3 days | pKi (Dihydrofolate reductase): 11.40 | ILS at 432 mg/kg (Mus musculus [6]): 33% | pIC50 (L1210 [2]): 7.66 | Weight (Mus musculus [7]): 21.6 g | Influx Ki [19]: 24600 nM | Influx Ki (L1210 [8]): 17300 nM | Influx Ki (Epithelial cell line): >500000 nM | Efflux Ki (L1210 [9]): 0.19 min⁻¹ | Influx Ki (Ehrlich [10]): 15900 nM

CN(Cc1cnc2nc(N)nc(N)c2n1)c1ccc(C(=O)NC(CNC(=O)c2ccc(Cl)cc2)C(=O)O)cc1 (stereo not given)
Influx Ki (L1210 [1]): 7430 nM | pKi (Dihydrofolate reductase): 11.30 | pIC50 (L1210 [2]): 7.92 | Efflux Ki (L1210 [3]): 0.255 min⁻¹

CN(Cc1cnc2nc(N)nc(N)c2n1)c1ccc(C(=O)NC(CCNC(=O)c2ccc(Cl)cc2)C(=O)O)cc1 (stereo not given)
Influx Ki (L1210 [1]): 4670 nM | pKi (Dihydrofolate reductase): 11.19 | pIC50 (L1210 [2]): 7.56 | Efflux Ki (L1210 [3]): 1.21 min⁻¹

CN(Cc1cnc2nc(N)nc(N)c2n1)c1ccc(C(=O)NC(CNC(=O)NC(CCC(=O)O)C(=O)O)C(=O)O)cc1 (stereo not given)
Influx Ki (L1210 [1]): 16400 nM | pKi (Dihydrofolate reductase): 11.33 | pIC50 (L1210 [2]): 6.70 | Efflux Ki (L1210 [3]): 0.234 min⁻¹

— ChEMBL document CHEMBL1122910, “Syntheses and evaluation as antifolates of MTX analogues derived from 2, omega-diaminoalkanoic acids” (J Med Chem, 1985)
